The target in assay [1] is Sodium-dependent dopamine transporter (Rattus norvegicus) (UniProt P23977). Kind of assay: Inhibitory effect of [3H]cocaine binding when pre incubation was conducted under reduced lighting. On the set-up: concentration or dose not given beside the values. The method, boiled down: (§1)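 Ligand (final 100 μM or as indicated, in DMSO or H2O) or vehicle preincubated 5 min with rat striatal membranes, either under reduced lighting or 4 in. from a UV source. […] Remaining binding expressed as percent of control.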

Assay [2] shares this target. Description: Inhibitory effect of [3H]cocaine binding when pre incubation was conducted under ultraviolet light. Also noted: concentration or dose not given beside the values. The method, boiled down: as §1
For assay [3], the target named is Sodium-dependent dopamine transporter (Rattus norvegicus, UniProt P23977). Description: Tested for inhibition of [3H]cocaine binding to rat striatal P2 membranes. The assay is classed as cell membranes, Membrane. The method, boiled down: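 Fresh rat striatal P2 membranes in 10 mM Na2HPO4/0.25 M sucrose, pH 7.4, 200 μg protein. Filtration on PEI-soaked GF/B filters.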

The species named for assay [4] is Rattus norvegicus. Description: Tested for inhibition of [3H]-dopamine uptake into rat striatal synaptosomes. The assay is classed as functional. The note with it: Brain.
The species named for assay [5] is Rattus norvegicus. Kind of assay: Tested for inhibition of [3H]dopamine uptake into rat striatal synaptosomes. In kind it is functional. The following applies: Brain.

One may read the pIC50 as the IC50 on a negative log10 scale, so that one unit is a factor of ten.

Structures are written as SMILES. pIC50: −log10 of the molar value.

Sodium-dependent dopamine transporter (Rattus norvegicus), sequence (P23977 whole entry): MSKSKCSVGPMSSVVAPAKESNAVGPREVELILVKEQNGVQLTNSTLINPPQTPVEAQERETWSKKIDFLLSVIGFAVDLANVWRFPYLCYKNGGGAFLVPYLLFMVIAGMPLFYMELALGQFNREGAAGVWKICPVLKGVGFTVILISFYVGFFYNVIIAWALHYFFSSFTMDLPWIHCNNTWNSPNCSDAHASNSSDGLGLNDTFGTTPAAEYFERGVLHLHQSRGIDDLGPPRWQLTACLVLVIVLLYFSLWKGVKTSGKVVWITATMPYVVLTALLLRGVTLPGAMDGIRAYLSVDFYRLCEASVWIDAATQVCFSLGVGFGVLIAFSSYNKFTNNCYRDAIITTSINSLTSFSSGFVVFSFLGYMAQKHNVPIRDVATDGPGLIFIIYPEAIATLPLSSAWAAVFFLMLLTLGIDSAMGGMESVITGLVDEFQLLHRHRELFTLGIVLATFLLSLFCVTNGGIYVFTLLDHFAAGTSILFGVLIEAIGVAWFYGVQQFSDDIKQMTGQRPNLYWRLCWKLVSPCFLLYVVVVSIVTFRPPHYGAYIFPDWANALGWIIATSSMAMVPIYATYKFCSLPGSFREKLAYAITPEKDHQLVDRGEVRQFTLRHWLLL
Sodium-dependent dopamine transporter, sequence (P23977 whole entry): as above

In the case of `COC(=O)C1C(OC(=O)Nc2ccc(N=[N+]=[N-])cc2)C[C@H]2CCC1N2C` (some centres undefined), the Control was found to be 86.3% in assay [1] and 32.5% in assay [2]. The pIC50 in assay [3] is 6.00; in assay [4], 5.93.
Taken in the same sequence, the figures for `COC(=O)C1C(OC(=O)Nc2cccc(N=[N+]=[N-])c2)C[C@H]2CCC1N2C` (some centres undefined) were 102%, 39.1%, 6.20 and 5.41.
On to `COC(=O)[C@@H]1C2CC[C@@H](C[C@@H]1OC(=O)c1ccccc1)N2C` (single isomer, unassigned) [COCAINE], for which the Control in assay [1] worked out at 138%; in assay [2], 74.1%. The same compound had a pIC50 in assay [4] of 6.68.
In the case of `COC(=O)C1C(OC(=O)Nc2ccc(N=C=S)cc2)C[C@H]2CCC1N2C` (some centres undefined), the figures for the Control in assay [1] and in assay [2] were 12.3% and 18.5%, respectively. The pIC50 was 6.59 in assay [3] and 6.31 in assay [4].
Turning to `COC(=O)C1C(OC(=O)Nc2cccc(N=C=S)c2)C[C@H]2CCC1N2C` (some centres undefined), the figures for the Control in assay [1] and in assay [2] were 33.4% and 29.1%, respectively. Besides, the pIC50 is 6.02 in assay [3] and 5.31 in assay [5].

The values are drawn from ChEMBL document CHEMBL1127580 (J Med Chem, 1994).
